Results as given in ChEMBL document CHEMBL4038304, “Chiral Indolylarylsulfone Non-Nucleoside Reverse Transcriptase Inhibitors as New Potent and Broad Spectrum Anti-HIV-1 Agents” (J Med Chem, 2017).

Legend:
[1] = Selectivity index, ratio of CC50 for human MT4 cells to EC50 for HIV1 NL4-3 infected in human MT4 cells; format: toxicity, cell-based; conditions: read-out: Ratio CC50/EC50
In short: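 SI computed as CC50/EC50, using the MTT-based CC50 in uninfected MT-4 cells and the MTT-based EC50 against HIV-1 NL4-3-induced cell death in MT-4 cells. Experiments were run in triplicate, two to three times.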

[2] = system: Human immunodeficiency virus 1; assay: Antiviral activity against HIV1 NL4-3 infected in human […] cells assessed as protection against virus-induced cytopathic effect measured on day 5 post infection by MTT assay; format: functional, cell-based; conditions: Human immunodeficiency virus 1, NL4-3, 120 h
In short: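 Values are means of two to three independent experiments, each run in triplicate. The lowest detectable concentration is reported where activity fell below the assay limit.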

[3] = Cytotoxicity against human MT4 cells assessed as cell viability by MTT assay; format: cell-based
In short: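 Uninfected MT-4 cells scored for viability by MTT. […] Values are means of two to three independent experiments, each run in triplicate.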

[4] = system: Human immunodeficiency virus 1; assay: Ratio of EC50 for HIV-1 harboring reverse transcriptase K103N/[…] double mutant infected in human MT4 cells to EC50 for HIV1 NL4-3 infected in human MT4 cells; format: functional
In short: (§1)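 Fold change calculated as EC50 against the stated resistant mutant HIV-1 strain divided by EC50 against wild-type NL4-3. Both EC50s come from MTT read-out of virus-induced death in MT-4 cells, mean of two to three independent experiments each in triplicate.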

[5] = system: Human immunodeficiency virus 1; assay: Antiviral activity against HIV1 harboring reverse transcriptase K103N mutant infected in human […] cells assessed as protection against virus-induced cytopathic effect measured on day 5 post infection by MTT assay; format: functional, cell-based; conditions: Human immunodeficiency virus 1, 120 h
[6] = system: Human immunodeficiency virus 1; assay: Antiviral activity against HIV1 harboring reverse transcriptase K103N /[…] double mutant infected in human […] cells assessed as protection against virus-induced cytopathic effect measured on day 5 post infection by MTT assay; format: functional, cell-based; conditions: Human immunodeficiency virus 1, 120 h
[7] = system: Human immunodeficiency virus 1; assay: Antiviral activity against HIV1 harboring reverse transcriptase Y181C mutant infected in human […] cells assessed as protection against virus-induced cytopathic effect measured on day 5 post infection by MTT assay; format: functional, cell-based; conditions: Human immunodeficiency virus 1, 120 h
[8] = system: Human immunodeficiency virus 1; assay: Ratio of EC50 for HIV-1 harboring reverse transcriptase K103N mutant infected in human MT4 cells to EC50 for HIV1 NL4-3 infected in human MT4 cells; format: functional; in short: as §1
[9] = system: Human immunodeficiency virus 1; assay: Ratio of EC50 for HIV-1 harboring reverse transcriptase Y188L mutant infected in human MT4 cells to EC50 for HIV1 NL4-3 infected in human MT4 cells; format: functional; in short: as §1
[10] = system: Human immunodeficiency virus 1; assay: Antiviral activity against HIV1 harboring reverse transcriptase Y188L mutant infected in human […] cells assessed as protection against virus-induced cytopathic effect measured on day 5 post infection by MTT assay; format: functional, cell-based; conditions: Human immunodeficiency virus 1, 120 h
[11] = system: Human immunodeficiency virus 1; assay: Ratio of EC50 for HIV-1 harboring reverse transcriptase Y181C mutant infected in human MT4 cells to EC50 for HIV1 NL4-3 infected in human MT4 cells; format: functional; in short: as §1

SMILES | selectivity ratio [1] | EC50 [2] | CC50 [3] | Ratio EC50 [4] | EC50 [5] | EC50 [6] | EC50 [7] | Ratio EC50 [8] | Ratio EC50 [9] | EC50 [10] | Ratio EC50 [11]
Cc1cc(C)cc(S(=O)(=O)c2c(C(=O)NC(c3ccc(Cl)cc3)C3CC3)[nH]c3ccc(Cl)cc23)c1 (racemic) | > 359 | 133 nM | > 47400 nM |  |  |  |  |  |  |  | 
Cc1cc(C)cc(S(=O)(=O)c2c(C(=O)NC(C)c3ccccc3F)[nH]c3ccc(Cl)cc23)c1 (racemic) | > 73600 | 0.7 nM | > 51500 nM | >5656 | 0.7 nM | 3960 nM | 103 nM | 1 | >1384 | 969 nM | >147
Cc1cc(C)cc(S(=O)(=O)c2c(C(=O)NC(C)C(=O)NCc3ccccc3F)[nH]c3ccc(Cl)cc23)c1 (racemic) | 23300 | 0.6 nM | 23300 nM | >38775 | 26 nM | > 23300 nM | 93 nM | 43 | 7067 | 4240 nM | 155
Cc1cc(C)cc(S(=O)(=O)c2c(C(=O)NCC(=O)N[C@@H](C)c3ccncc3)[nH]c3ccc(Cl)cc23)c1 |  | 0.7 nM |  |  | 438 nM | 4630 nM | 2.5 nM |  |  | 3050 nM | 
Cc1cc(C)cc(S(=O)(=O)c2c(C(=O)NC(CF)c3ccccc3)[nH]c3ccc(Cl)cc23)c1 (racemic) | > 70300 | 0.7 nM | 49200 nM | 39030 | 0.7 nM | 27300 nM | 82 nM | 1 |  |  | 117
Cc1ccnc2c1NC(=O)c1cccnc1N2C1CC1 [NEVIRAPINE] |  | 112 nM | > 18800 nM |  | > 3760 nM | > 3760 nM | > 3760 nM |  |  | > 3760 nM | 
Cc1cc(C)cc(S(=O)(=O)c2c(C(=O)NCc3n[nH]c4ccccc34)[nH]c3ccc(Cl)cc23)c1 | > 84500 | 0.6 nM | > 50700 nM | 913 | 0.6 nM | 548 nM | 0.6 nM | 1 | 237 | 142 nM | 1
Cc1cc(C)cc(S(=O)(=O)c2c(C(=O)NC(C)C(=O)NC(C)c3ccccc3)[nH]c3ccc(Cl)cc23)c1 (racemic) | > 36900 | 0.6 nM | 21700 nM | 42149 | 1.9 nM | 24900 nM | 167 nM | 3.2 | 6427 | 3790 nM | 283
Cc1cn([C@H]2C[C@H](N=[N+]=[N-])[C@@H](CO)O2)c(=O)[nH]c1=O [ZIDOVUDINE] | > 8270 | 3.7 nM | > 30600 nM |  | 16 nM | 16 nM | 6 nM | 4.3 | 8.9 | 33 nM | 1.6
Cc1cc(C)cc(S(=O)(=O)c2c(C(=O)NC(C)C(=O)NCc3ccncn3)[nH]c3ccc(Cl)cc23)c1 (racemic) | > 46800 | 0.6 nM | 28100 nM | >1330 | 0.6 nM | 798 nM | 0.6 nM | 1 | >1267 | 760 nM | 1
Cc1cc(C)cc(S(=O)(=O)c2c(C(=O)NCC(=O)NC(C)c3ccncc3)[nH]c3ccc(Cl)cc23)c1 (racemic) | > 78400 | 0.6 nM | 47000 nM | 22227 | 38 nM | 13300 nM | 0.6 nM | 64 | 1017 | 610 nM | 1
Cc1cc(C)cc(S(=O)(=O)c2c(C(=O)NC(C)C(=O)NCc3ccco3)[nH]c3ccc(Cl)cc23)c1 (racemic) | > 40400 | 0.6 nM | 24200 nM | >7521 | 1.9 nM | 4510 nM | 27 nM | 3 | 4053 | 2430 nM | 45
Cc1cc(C)cc(S(=O)(=O)c2c(C(=O)NCC(=O)N[C@H](C)c3ccncc3)[nH]c3ccc(Cl)cc23)c1 |  | 0.7 nM |  |  | 152 nM | 12200 nM | 5.71 nM |  |  | 3270 nM | 
Cc1cc(C)cc(S(=O)(=O)c2c(C(=O)NC(C)C(=O)NC(C)c3ccncc3)[nH]c3ccc(Cl)cc23)c1 (racemic) | > 36500 | 0.6 nM | 21900 nM | >60805 | 7.4 nM | > 36500 nM | 167 nM | 12 | 21488 | 12900 nM | 278
Cc1cc(C)cc(S(=O)(=O)c2c(C(=O)NCC(=O)NCc3ccncc3)[nH]c3ccc(Cl)cc23)c1 | > 245000 | 0.2 nM | > 48900 nM | 30430 | 190 nM | 6090 nM | 20 nM |  |  | 1400 nM | 100
Cc1cc(C)cc(S(=O)(=O)c2c(C(=O)NCC(=O)NCCc3cccs3)[nH]c3ccc(Cl)cc23)c1 | 9480 | 3.8 nM | 35700 nM | >941 | 1340 nM | > 3580 nM | 321 nM | 352 | >941 | > 3580 nM | 84
Cc1cc(C)cc(S(=O)(=O)c2c(C(=O)NC(C)c3cc(F)cc(F)c3)[nH]c3ccc(Cl)cc23)c1 (racemic) | > 82800 | 0.6 nM | > 49700 nM | >82843 | 1.2 nM | > 49700 nM | 716 nM | 2 |  |  | 1198
Cc1cc(C)cc(S(=O)(=O)c2c(C(=O)Nc3cc(C#N)ccn3)[nH]c3ccc(Cl)cc23)c1 | > 89600 | 0.6 nM | > 53800 nM | >89622 | 0.6 nM | > 53800 nM | 2.2 nM | 1 |  |  | 3.7
Cc1cc(C)cc(S(=O)(=O)c2c(C(=O)NC(C)c3ccco3)[nH]c3ccc(Cl)cc23)c1 (racemic) | > 78200 | 0.7 nM | > 54700 nM | 17195 | 109 nM | 12000 nM | 22 nM | 155 | 500 | 350 nM | 31
Cc1cc(C)cc(S(=O)(=O)c2c(C(=O)NCC(=O)NCCn3c(C)cnc3[N+](=O)[O-])[nH]c3ccc(Cl)cc23)c1 | 144000 | 0.2 nM | 24500 nM | 23285 | 279 nM | 4680 nM | 17 nM | 1395 | 11605 | 2320 nM | 85
COc1cccc(F)c1CNC(=O)c1[nH]c2ccc(Cl)cc2c1S(=O)(=O)c1cc(C)cc(C)c1 | > 83200 | 0.6 nM | > 49900 nM | 46243 | 0.6 nM | 27700 nM | 399 nM | 1 |  |  | 665
Cc1cc(C)cc(S(=O)(=O)c2c(C(=O)NCC(=O)NCc3ccccc3F)[nH]c3ccc(Cl)cc23)c1 | > 78900 | 0.6 nM | > 47300 nM | >72248 | 1330 nM | > 47300 nM | 1.3 nM | 1894 | 10258 | 6160 nM | 1.9
Cc1cc(C)cc(S(=O)(=O)c2c(C(=O)NCc3cccc(F)c3F)[nH]c3ccc(Cl)cc23)c1 | > 73000 | 0.7 nM | > 51100 nM | >73046 | 0.7 nM | > 51100 nM | 2 nM | 1 |  |  | 2.9
